In ChEMBL document CHEMBL1156412, “Absolute stereostructures of three new sesquiterpenes from the fruit of Alpinia oxyphylla with inhibitory effects on nitric oxide production and degranulation in RBL-2H3 cells” (J Nat Prod, 2002):

Key:
[1] = Cytotoxicity against ddY mouse macrophages after 20 hrs by MTT assay; type: cell-based; conditions: macrophage
Procedure, shortened: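 Peritoneal exudate macrophages from male ddY mice (adherent after 1 h preculture, >95% macrophages) in RPMI 1640 with 5% FCS. Exposed to 10 µg/mL LPS plus test compound, 0.5% DMSO final, for 20 h. MTT then added for 4 h. Formazan dissolved in 2-propanol/0.04 M HCl and read at 570 nm (reference 655 nm).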

RBL-2H3 [2] = experiment: Inhibition of rat RBL2H3 cell degranulation assessed as inhibition of beta-hexosamidase release at 10 uM after 10 mins by microplate reader assay relative to control; type: functional; conditions: RBL-2H3, 10 min
Procedure, shortened: (§1)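 RBL-2H3 cells, 2 × 10^5/well, sensitized overnight with 0.45 µg/mL anti-DNP IgE. Cells washed, then held in Siraganian buffer (pH 7.2, glucose, CaCl2, 0.1% BSA). Sample (0.1% DMSO final) added for 10 min, then DNP-BSA (10 µg/mL final) for 10 min at 37 °C. Supernatant β-hexosaminidase assayed on 1 mM p-nitrophenyl-N-acetyl-β-D-glucosaminide, pH 4.5, 1 h, 405 nm. Inhibition corrected for blank and spontaneous release; N=4.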

RBL-2H3 [3] = experiment: Inhibition of rat RBL2H3 cell degranulation assessed as inhibition of beta-hexosamidase release at 30 uM after 10 mins by microplate reader assay relative to control; type: functional; conditions: RBL-2H3, 10 min; procedure, shortened: as §1
RBL-2H3 [4] = experiment: Inhibition of rat RBL2H3 cell degranulation assessed as inhibition of beta-hexosamidase release at 100 uM after 10 mins by microplate reader assay relative to control; type: functional; conditions: RBL-2H3, 10 min; procedure, shortened: as §1
Macrophage [5] = experiment: Inhibition of LPS-induced NO production in ddY mouse macrophages assessed as […] accumulation at 10 uM after 20 hrs by Griess reagent method relative to control; type: functional
Procedure, shortened: (§2)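 Adherent peritoneal macrophages from male ddY mice, 5 × 10^5 cells/well, in RPMI 1640 with 5% FCS. Cultured 20 h with 10 µg/mL LPS and compound (3-100 µM, 0.5% DMSO final). Nitrite in the medium measured with Griess reagent. Inhibition % = (A−B)/(A−C)×100 against LPS-only and unstimulated wells. N=4; IC50 determined graphically.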

Macrophage [6] = experiment: Inhibition of LPS-induced NO production in ddY mouse macrophages assessed as […] accumulation at 30 uM after 20 hrs by Griess reagent method relative to control; type: functional; procedure, shortened: as §2
Macrophage [7] = experiment: Inhibition of LPS-induced NO production in ddY mouse macrophages assessed as […] accumulation at 100 uM after 20 hrs by Griess reagent method relative to control; type: functional; procedure, shortened: as §2
Macrophage [8] = experiment: Inhibition of LPS-induced NO production in ddY mouse macrophages assessed as […] accumulation after 20 hrs by Griess reagent method; type: functional, cell-based; procedure, shortened: as §2
Macrophage [9] = experiment: Inhibition of LPS-induced NO production in ddY mouse macrophages assessed as nitrite accumulation at 3 uM after 20 hrs by Griess reagent method relative to control
RBL-2H3 [10] = experiment: Inhibition of rat RBL2H3 cell degranulation assessed as inhibition of beta-hexosamidase release after 10 mins by microplate reader assay; type: functional, cell-based; conditions: RBL-2H3, 10 min; procedure, shortened: as §1

Compound | Activity [1] | inhibition at 10 µM (RBL-2H3 [2]) [%] | inhibition at 30 µM (RBL-2H3 [3]) [%] | inhibition at 100 µM (RBL-2H3 [4]) [%] | inhibition at 10 µM (Macrophage [5]) [%] | inhibition at 30 µM (Macrophage [6]) [%] | inhibition at 100 µM (Macrophage [7]) [%] | IC50 (Macrophage [8]) [µM] | inhibition at 3 µM (Macrophage [9]) [%] | IC50 (RBL-2H3 [10]) [µM]
C=C1CC[C@H]2C(C)(C)CCC[C@]2(C)[C@H]1C/C=C(/C=O)CC=O | Toxic | -0.9 | 13.1 | 42 | 9.3 | 68.1 | 95.6 | 22 | -4.7 | –
C=C(C)[C@@H]1CC=C2[C@@H](O)CC[C@@H](C)[C@]2(C)C1 | – | -5 | -9.2 | -8 | 1.8 | 31 | 65.3 | 48 | 5.8 | –
C=C(C)[C@@H]1CC[C@@]2(C)CCC[C@@](C)(O)[C@@H]2C1 | – | 2.9 | 4.4 | 11.9 | 19.2 | 42.2 | 73.3 | 39 | 2.5 | –
COc1cc(/C=C/C(=O)CC(=O)/C=C/c2ccc(O)c(OC)c2)ccc1O [CURCUMIN] | – | – | 14.2 | 62.6 | – | – | – | – | – | 3
C=C(C)[C@@H]1CC[C@@]2(C)CC[C@@H](O)C(=C)C2C1 (some centres not stated) [ISOCYPEROL] | – | -5.3 | -11.9 | -28.9 | 23.9 | 64.4 | 96.8 | 21 | 10.3 | –
COc1cc(O)c2c(=O)c(O)c(-c3ccccc3)oc2c1 [IZALPININ] | Toxic | 1.6 | 8.7 | 27.5 | 14.6 | 13.4 | 41.5 | > 30 | 6.3 | –
O=c1cc(-c2ccc(O)c(O)c2)oc2cc(O)cc(O)c12 [LUTEOLIN] | – | – | – | – | – | – | – | – | – | 82
C=C(C)[C@@H]1CCC2=CC(=O)C[C@@H](C)[C@]2(C)C1 [NOOTKATONE] | – | 2 | 8.2 | 25.8 | 10.7 | 44.8 | 86.9 | 34 | -6.2 | –
CC(C)[C@@H]1CCC(=O)C2=C1[C@H](O)[C@](C)(O)CC2 [OXYPHYLLENODIOL A] | – | 1.1 | 0.4 | 1.7 | 16.9 | 52.5 | 102 | 28 | 11.8 | –
CC(C)[C@H]1CCC(=O)C2=C1[C@H](O)[C@](C)(O)CC2 [OXYPHYLLENODIOL B] | – | -4.3 | -3.3 | -3.1 | -0.4 | 19.6 | 40.1 | > 100 | -4.2 | –
C[C@@]12CCC(=O)C=C1[C@@](C)(O)[C@H](O)CC2 [OXYPHYLLENONE A] | – | -3.3 | -4.5 | -4.7 | -2.9 | 43 | 85.7 | 35 | 1.6 | –
C[C@@]12CCC(=O)C=C1[C@](C)(O)[C@H](O)CC2 [OXYPHYLLENONE B] | – | -0.8 | -1.3 | -1.8 | 0.4 | 19.2 | 41.2 | > 100 | -8.1 | –
C=C(C)[C@H]1C=C2[C@](C)(CCC[C@@]2(C)O)CC1 [OXYPHYLLOL A] | – | -8.3 | -15.1 | -24 | 19.3 | 40.4 | 74.2 | 42 | 12.5 | –
C=C(C)[C@@H]1CC[C@@]2(O)[C@@H](O)CC[C@@H](C)[C@]2(C)C1 [OXYPHYLLOL C] | – | -1.1 | 2.4 | 8.2 | – | – | – | – | – | –
COc1cc(O)c2c(=O)cc(-c3ccccc3)oc2c1 [TECHTOCHRYSIN] | Toxic | 11.9 | 40.8 | 75.1 | 19.2 | 60.6 | 87.6 | 23 | -0.1 | 49
CNC(=N)NCCC[C@H](N)C(=O)O [TILARGININE] | – | – | – | – | 17.7 | 52.3 | 79.2 | 28 | 2 | –
